The source made the active and inactive calls. No cut-off for these calls is given here.
Columns and labels:
[1] = Growth inhibition of human NSCLC cells; format: functional
[2] = Growth inhibition of human Leukemia cells; format: functional; details: for GI50 / TGI: Leukemia cell
[3] = Growth inhibition of human Colon cancer cells; format: functional; details: Cancer cell lines; for CC50: read-out: LC50 (the source's name)
[4] = Growth inhibition of human CNS cancer cells; format: functional; details: Cancer cell lines
[5] = Growth inhibition of human Melanoma cells; format: functional; details: Melanoma cell
[6] = Growth inhibition of human Ovarian cancer cells; format: functional; details: Cancer cell lines
[7] = Growth inhibition of human Renal cancer cells; format: functional; details: Cancer cell lines
[8] = Growth inhibition of human Breast cancer cells; format: functional; details: Cancer cell lines
[9] = Growth inhibition of human Prostate cancer cells; format: functional; details: Cancer cell lines
REH [10] = assay: Cytotoxicity against human REH cells assessed as reduction in cell viability at 10 to 250 uM after 24 to 72 hrs by trypan blue exclusion assay; format: functional, cell-based
Summary of the method: (§1)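 Reh, K562 and Nalm6 leukemic cells were treated with 10, 50, 100 and 250 µM or with 0.1, 0.5, 1, 5 and 10 µM (compounds dissolved in DMSO). Viability was scored by trypan blue after 24, 48 and 72 h. DMSO-treated cells served as vehicle control.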

K562 = assay: Cytotoxicity against human K562 cells assessed as reduction in cell viability at 10 to 250 uM after 24 to 72 hrs by trypan blue exclusion assay; format: functional, cell-based; summary of the method: as §1
NALM-6 = assay: Cytotoxicity against human NALM6 cells assessed as reduction in cell viability at 10 to 250 uM after 24 to 72 hrs by trypan blue exclusion assay; format: functional, cell-based; summary of the method: as §1
REH [11] = assay: Cytotoxicity against human REH cells assessed as reduction in cell viability at 100 to 250 uM after 48 to 72 hrs by MTT assay; format: functional, cell-based
Summary of the method: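 MTT viability read-out in leukemic cells treated with 10, 50, 100 and 250 µM or with 0.1, 0.5, 1, 5 and 10 µM. Cells harvested after 48 and 72 h. Compounds dissolved in DMSO.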

SMILES	GI50 [1]	LC50 (concentration killing 50% of cells) [1]	TGI [1]	GI50 [2]	TGI [2]	GI50 [3]	TGI [3]	GI50 [4]	TGI [4]	GI50 [5]	TGI [5]	GI50 [6]	TGI [6]	GI50 [7]	TGI [7]	GI50 [8]	TGI [8]	GI50 [9]	TGI [9]	also measured
COc1ccc(-c2nc3sc(Cc4ccccc4)nn3c2SC#N)cc1	4.6 µM	83.2 µM	52.5 µM	3.6 µM	72.4 µM	4.1 µM	61.7 µM	3.9 µM	55 µM	5.8 µM	77.6 µM	5.6 µM	56.2 µM	7.9 µM	70.8 µM	4.8 µM	60.3 µM	–	–	LC50 [5]: 89.1 µM
Clc1ccc(-c2cn3nc(Cc4ccccc4)sc3n2)cc1	7.6 µM	57.5 µM	20.9 µM	2.1 µM	23.4 µM	2.2 µM	5.3 µM	5 µM	13.8 µM	3.7 µM	8.9 µM	4.6 µM	10.5 µM	2.6 µM	5.9 µM	4 µM	12 µM	2.9 µM	8.1 µM	LC50 (concentration causing 50% net cell kill) [2]: 95.5 µM; CC50 [3]: 14.1 µM; LC50 [4]: 34.7 µM; LC50 [5]: 21.9 µM; LC50 [6]: 30.9 µM; LC50 [7]: 15.1 µM; CC50 ([9]; read-out: LC50 (the source's name)): 23.4 µM; LC50 [8]: 49 µM; Activity (REH [10]): Active; Activity (K562): Active; Activity (NALM-6): Active; Activity (REH [11]): Active
O=Cc1c(-c2ccc(F)cc2)nc2sc(CCC3CCCCC3)nn12	13.2 µM	–	75.9 µM	10.2 µM	70.8 µM	5.9 µM	63.1 µM	7.1 µM	67.6 µM	21.9 µM	87.1 µM	12.3 µM	97.7 µM	14.1 µM	93.3 µM	11.8 µM	61.7 µM	7.4 µM	–	–
CO[C@H]1/C=C/O[C@@]2(C)Oc3c(C)c(O)c4c(O)c(cc(O)c4c3C2=O)NC(=O)/C(C)=C\C=C\[C@H](C)[C@H](O)[C@@H](C)[C@@H](O)[C@@H](C)[C@H](OC(C)=O)[C@@H]1C [RIFAMYCIN]	14.5 µM	–	–	3.2 µM	–	10 µM	–	21.4 µM	–	15.5 µM	–	18.6 µM	–	15.9 µM	–	16.6 µM	–	10 µM	–	–
N#CSc1c(-c2ccccc2)nc2sc(Cc3ccccc3)nn12	6 µM	97.7 µM	75.9 µM	13.5 µM	57.5 µM	11.2 µM	91.2 µM	4.4 µM	77.6 µM	20.9 µM	85.1 µM	9.8 µM	79.4 µM	15.1 µM	70.8 µM	7.4 µM	75.9 µM	15.5 µM	40.7 µM	LC50 [6]: 97.7 µM; LC50 [7]: 95.5 µM
O=[N+]([O-])c1ccc(-c2nc3sc(Cc4ccccc4)nn3c2Br)cc1	12.6 µM	–	56.2 µM	69.2 µM	–	52.5 µM	83.2 µM	3.4 µM	47.9 µM	40.7 µM	–	6.3 µM	83.2 µM	3.7 µM	64.6 µM	17.4 µM	79.4 µM	42.7 µM	–	–
O=Cc1c(-c2ccc([N+](=O)[O-])cc2)nc2sc(Cc3ccccc3)nn12	2.9 µM	95.5 µM	45.7 µM	5.9 µM	26.3 µM	3.1 µM	31.6 µM	2.9 µM	26.9 µM	3.7 µM	42.7 µM	4.1 µM	39.8 µM	3.7 µM	58.9 µM	2.8 µM	26.3 µM	3 µM	50.1 µM	LC50 (concentration causing 50% net cell kill) [2]: 69.2 µM; CC50 [3]: 85.1 µM; LC50 [4]: 83.2 µM; LC50 [8]: 83.2 µM

— ChEMBL document CHEMBL3352816, “Synthesis and antiproliferative activity of imidazo[2,1-b][1,3,4]thiadiazole derivatives” (Bioorg Med Chem Lett, 2014)
